Data on eight compounds can be found in ChEMBL document CHEMBL1150687, “Three new cytotoxic sesterterpenes from a marine sponge Spongia sp” (J Nat Prod, 2003).

Values after ≈ are worked out from the molar mass of the structure shown. Active and inactive are the calls of the source. No cut-off for these calls is given here.

The subject of one assay is HeLa. The experiment in a line: Cytotoxicity against human HeLa cells. The format is functional, cell-based.
Another assay has as its system L1210. The experiment in a line: Cytotoxicity against mouse L1210 cells. The format is functional, cell-based.
A further assay concerns A549. The assay is described as follows: Cytotoxicity against human A549 cells. It counts as functional, cell-based.
The test system of the next assay is KB. The experiment in a line: Cytotoxicity against human KB cells. The format is functional, cell-based.
Assay [1] concerns CCRF S-180. The experiment in a line: Antitumor activity against mouse S180 cells xenografted ICR/kwl mouse assessed as increase in mouse life span at 5 mg/kg, ip relative to control. The format is functional. A digest of the protocol: (§1)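 Female ICR/kwl mice (7 weeks, 19-21 g), six per group, inoculated ip with 0.1 mL sarcoma-180 suspension (1×10^7 cells/mL in saline). Compound dissolved in a little dimethylacetamide, suspended in 10% Tween 80-saline (1 mg/mL), given ip on days 1, 5 and 9 after inoculation. Survival followed; ILS (%) = (A/B − 1)×100 from weighed median survival days, treated versus untreated controls.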

For assay [2], the system named is CCRF S-180. The experiment in a line: Antitumor activity against mouse S180 cells xenografted ICR/kwl mouse assessed as increase in mouse life span at 10 mg/kg, ip relative to control. The format is functional. In outline: as §1

`CC1(C)CCC[C@]2(C)[C@H]3C[C@@H](O)[C@]4(C)[C@@H]5C(=CC[C@H]4[C@]3(C)CC[C@@H]12)C(=O)O[C@H]5O`: the IC50 (as a rule, the midpoint of a concentration-inhibition curve) with HeLa was 15 µg/mL (≈ 37.3 µM); in the assay with L1210 it was 2.3 µg/mL (≈ 5.71 µM); in the assay on A549, 14.8 µg/mL (≈ 36.8 µM); with KB it was 14.3 µg/mL (≈ 35.5 µM). The outcome in the assay with CCRF S-180 [1] was inactive.

With `CC(=O)O[C@@H]1C[C@@H]2[C@@]3(C)CCCC(C)(C)[C@@H]3CC[C@@]2(C)[C@@H]2CC=C3CO[C@@H](O)[C@@H]3[C@@]12C`, the half-maximal inhibitory concentration (IC50) with HeLa turned out to be 22.5 µg/mL (≈ 52.2 µM); in the assay on L1210 it was 2.1 µg/mL (≈ 4.88 µM); with A549, 29.4 µg/mL (≈ 68.3 µM); with KB, 16.2 µg/mL (≈ 37.6 µM). The Activity with CCRF S-180 [2] (route intraperitoneal) stood at 28%.

In the case of `CC1(C)CCC[C@]2(C)[C@H]3C[C@@H](O)[C@]4(C)[C@H]5COC(=O)C5=CC[C@H]4[C@]3(C)CC[C@@H]12`, the half-maximal inhibitory concentration (IC50) in the assay on HeLa was determined as 16.5 µg/mL (≈ 42.7 µM); with L1210 it was 1.6 µg/mL (≈ 4.14 µM); in the assay on A549 it was 16.5 µg/mL (≈ 42.7 µM); in the assay with KB, 17.1 µg/mL (≈ 44.2 µM). The Activity in the assay with CCRF S-180 [1] (route intraperitoneal) was 50.3%.

Take `O=c1[nH]cc(F)c(=O)[nH]1` [FLUOROURACIL]: the result in the assay with CCRF S-180 [2] was Active. For the same compound, the Activity with CCRF S-180 [1] (route intraperitoneal) was found to be 32.9%.

As for `CC(=O)O[C@@H]1C[C@@H]2[C@@]3(C)CCCC(C)(C)[C@@H]3CC[C@@]2(C)[C@@H]2CC=C3C(=O)O[C@@H](O)[C@@H]3[C@@]12C`, the half-inhibitory concentration (IC50) in the assay on HeLa is 26 µg/mL (≈ 58.5 µM); in the assay on L1210 it was 13.2 µg/mL (≈ 29.7 µM); with A549 it was 23.7 µg/mL (≈ 53.3 µM); in the assay with KB it was 18.5 µg/mL (≈ 41.6 µM).

For `CO[C@@H]1C[C@H]2[C@]3(C)CC[C@H]4C(C)(C)CCC[C@]4(C)[C@H]3C[C@@H](OC(C)=O)[C@]2(C)C2=C1C(=O)O[C@H]2O`, the half-inhibitory concentration (IC50) in the assay on HeLa was determined as 5.3 µg/mL (≈ 11.2 µM); in the assay with L1210, 2.2 µg/mL (≈ 4.64 µM); with A549, 5.3 µg/mL (≈ 11.2 µM); with KB, 15.6 µg/mL (≈ 32.9 µM).

As for `CC1(C)CCC[C@]2(C)[C@H]3C[C@@H](O)[C@]4(C)c5cocc5CC[C@H]4[C@]3(C)CC[C@@H]12`, the IC50 in the assay on HeLa is 19.5 µg/mL (≈ 52.6 µM); in the assay with L1210 it was above 50 µg/mL; in the assay on A549, above 50 µg/mL; in the assay on KB, above 50 µg/mL.

In the case of `CO[C@@]12[C@H](COC(N)=O)C3=C(C(=O)C(C)=C(N)C3=O)N1C[C@@H]1N[C@@H]12` [MITOMYCIN], the IC50 in the assay with HeLa came out at 0.015 µg/mL (≈ 0.0449 µM); in the assay with L1210 it was 0.02 µg/mL (≈ 0.0598 µM); in the assay with A549 it was 0.02 µg/mL (≈ 0.0598 µM); with KB, 0.015 µg/mL (≈ 0.0449 µM).
